Assay results reported in ChEMBL document CHEMBL3120161, “Antimycobacterial activity of nitrogen heterocycles derivatives: bipyridine derivatives. Part III” (Eur J Med Chem, 2014).
Values after ≈ are worked out from the molar mass of the structure shown. Active and inactive are the calls of the source. The rule behind the calls is not given here.

Columns and labels:
[1] = test system: Mycobacterium tuberculosis; assay: Antimycobacterial activity against Mycobacterium tuberculosis H37Rv ATCC 27294 at 100 ug/ml after 7 days by microplate Alamar blue assay relative to control; type: functional; details: H37Rv ATCC 27294, 168 h
In short: (§1)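 Cycle 1 HTS MABA: M. tuberculosis H37Rv ATCC 27294 in 7H12 broth, 384-well, final 1% DMSO. Ten twofold dilutions, typically 100 to 0.195 µg/mL. Amikacin controls at 0.17 and 3.20 µM; the high level serves as background for percent inhibition. 7 days at 37 °C, ~95% humidity. Fluorescence read at 535 nm excitation / 590 nm emission.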

[2] = test system: Mycobacterium tuberculosis; assay: Antimycobacterial activity against Mycobacterium tuberculosis H37Rv ATCC 27294 at 12.5 to 50 ug/ml after 7 days by microplate Alamar blue assay relative to control; type: functional; in short: as §1
[3] = test system: Mycobacterium tuberculosis; assay: Antimycobacterial activity against Mycobacterium tuberculosis H37Rv ATCC 27294 at 3.13 ug/ml after 7 days by microplate Alamar blue assay relative to control; type: functional; details: H37Rv ATCC 27294, 168 h; in short: as §1
[4] = test system: Mycobacterium tuberculosis; assay: Antimycobacterial activity against Mycobacterium tuberculosis H37Rv ATCC 27294 at 1.56 ug/ml after 7 days by microplate Alamar blue assay relative to control; type: functional; details: H37Rv ATCC 27294, 168 h; in short: as §1
[5] = test system: Mycobacterium tuberculosis; assay: Antimycobacterial activity against Mycobacterium tuberculosis H37Rv ATCC 27294 after 7 days by broth microdilution assay; type: functional; details: H37Rv ATCC 27294, 168 h; in short: as §1
[6] = test system: Mycobacterium tuberculosis; assay: Antimycobacterial activity against Mycobacterium tuberculosis H37Rv ATCC 27294 after 7 days by microplate Alamar blue assay; type: functional, organism-based; details: H37Rv ATCC 27294, 168 h; in short: as §1
[7] = test system: Mycobacterium tuberculosis; assay: Antimycobacterial activity against Mycobacterium tuberculosis H37Rv ATCC 27294 at 6.25 ug/ml after 7 days by microplate Alamar blue assay relative to control; type: functional; details: H37Rv ATCC 27294, 168 h; in short: as §1
[8] = test system: Mycobacterium tuberculosis; assay: Antimycobacterial activity against Mycobacterium tuberculosis H37Rv ATCC 27294 at 6.5 ug/ml after 7 days by microplate Alamar blue assay relative to control; type: functional; details: H37Rv ATCC 27294, 168 h; in short: as §1
[9] = test system: Mycobacterium tuberculosis; assay: Antimycobacterial activity against Mycobacterium tuberculosis H37Rv SRI 1345 infected in mouse J774A1 cells assessed as reduction in bacterial growth at 1 ug/ml after 7 days relative to control; type: functional, J774.A1
In short: (§2)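 Murine J774 macrophages grown in RPMI 1640 with L-glutamine and FBS at 37 °C, 5% CO2. Plated at 2.0 × 10^5 in 10% FBS, switched to 1% FBS next day. Infected 24 h later at MOI 5 for 4 h, washed, then drug added. At 0 and 7 days, cells lysed with SDS, DNase-treated and plated on 7H10 agar for CFU. Duplicates; read-out is log reduction from day 0 to day 7.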

[10] = test system: Mycobacterium tuberculosis; assay: Antimycobacterial activity against Mycobacterium tuberculosis H37Rv SRI 1345 infected in mouse J774A1 cells assessed as reduction in bacterial growth at 0.01 ug/ml after 7 days relative to control; type: functional, J774.A1; in short: as §2
[11] = test system: Mycobacterium tuberculosis; assay: Antimycobacterial activity against Mycobacterium tuberculosis H37Rv SRI 1345 infected in mouse J774A1 cells assessed as reduction in bacterial growth at 0.1 ug/ml after 7 days relative to control; type: functional, J774.A1; in short: as §2
[12] = test system: Mycobacterium tuberculosis; assay: […] activity against Mycobacterium tuberculosis H37Rv SRI 1345 after 16 to 21 days; type: functional
In short: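 MBC, done after MIC testing in H37Rv SRI 1345: diluted aliquots from wells without macroscopic growth are plated on Middlebrook 7H10 agar and incubated 16–21 days at 37 °C. CFUs are counted. MBC is the lowest concentration giving 99.9% kill; rejection value is ≥40 colonies.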

[13] = test system: Mycobacterium tuberculosis; assay: Antimycobacterial activity against Mycobacterium tuberculosis H37Rv SRI 1345 after 7 days by broth microdilution assay; type: functional; details: H37Rv SRI 1345, 168 h
[14] = test system: Mycobacterium tuberculosis; assay: Antimycobacterial activity against Mycobacterium tuberculosis H37Rv SRI 1345 incubated for 7 days under anaerobic condition measured after 7 days of recovery under gaseous condition by low oxygen recovery assay; type: functional
[15] = Cytotoxicity against mouse J774A1 cells assessed as cell viability at 0.1 ug/ml after 7 days by MTT assay relative to control; type: cell-based, J774.A1; details: read-out: Activity
In short: (§3)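 Uninfected murine J774 macrophages grown in RPMI 1640 with L-glutamine and FBS at 37 °C, 5% CO2. Cells seeded at 2.0 × 10^5 per well in 10% FBS, then switched to 1% FBS overnight. Run in parallel with the 7-day infection assay. […] Read out by MTT as percent viability.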

[16] = Cytotoxicity against mouse J774A1 cells assessed as cell viability at 1 ug/ml after 7 days by MTT assay relative to control; type: cell-based, J774.A1; details: read-out: Activity; in short: as §3
[17] = Cytotoxicity against mouse J774A1 cells assessed as cell viability at 0.01 ug/ml after 7 days by MTT assay relative to control; type: cell-based, J774.A1; details: read-out: Activity; in short: as §3
[18] = test system: Mycobacterium tuberculosis; assay: Antimycobacterial activity against Mycobacterium tuberculosis H37Rv SRI 1345 at MIC after 7 days by broth microdilution assay relative to control; type: functional
[19] = test system: Mycobacterium tuberculosis; assay: Antimycobacterial activity against Mycobacterium tuberculosis H37Rv ATCC 27294 at 0.02 ug/ml after 7 days by microplate Alamar blue assay relative to control; type: functional; details: H37Rv ATCC 27294, 168 h; in short: as §1
[20] = test system: Mycobacterium tuberculosis; assay: Antimycobacterial activity against Mycobacterium tuberculosis H37Rv ATCC 27294 at 0.31 ug/ml after 7 days by microplate Alamar blue assay relative to control; type: functional; details: H37Rv ATCC 27294, 168 h; in short: as §1
[21] = test system: Mycobacterium tuberculosis; assay: Antimycobacterial activity against Mycobacterium tuberculosis H37Rv ATCC 27294 at 0.63 ug/ml after 7 days by microplate Alamar blue assay relative to control; type: functional; details: H37Rv ATCC 27294, 168 h; in short: as §1
[22] = test system: Mycobacterium tuberculosis; assay: Antimycobacterial activity against Mycobacterium tuberculosis H37Rv ATCC 27294 at 1.25 to 5 ug/ml after 7 days by microplate Alamar blue assay relative to control; type: functional; in short: as §1
[23] = test system: Mycobacterium tuberculosis; assay: Antimycobacterial activity against Mycobacterium tuberculosis H37Rv ATCC 27294 at 12.5 ug/ml after 7 days by microplate Alamar blue assay relative to control; type: functional; details: H37Rv ATCC 27294, 168 h; in short: as §1
[24] = test system: Mycobacterium tuberculosis; assay: Antimycobacterial activity against Mycobacterium tuberculosis H37Rv ATCC 27294 at 50 ug/ml after 7 days by microplate Alamar blue assay relative to control; type: functional; details: H37Rv ATCC 27294, 168 h; in short: as §1
[25] = test system: Mycobacterium tuberculosis; assay: Antimycobacterial activity against Mycobacterium tuberculosis H37Rv ATCC 27294 at 25 ug/ml after 7 days by microplate Alamar blue assay relative to control; type: functional; details: H37Rv ATCC 27294, 168 h; in short: as §1
[26] = test system: Mycobacterium tuberculosis; assay: Antimycobacterial activity against Mycobacterium tuberculosis H37Rv ATCC 27294 at 0.79 ug/ml after 7 days by microplate Alamar blue assay relative to control; type: functional; details: H37Rv ATCC 27294, 168 h; in short: as §1
[27] = Cytotoxicity against mouse J774A1 cells assessed as cell viability at 7.5 ug/ml after 7 days by MTT assay relative to control; type: cell-based, J774.A1; details: read-out: Activity; in short: as §3
[28] = test system: Mycobacterium tuberculosis; assay: Antimycobacterial activity against Mycobacterium tuberculosis H37Rv SRI 1345 infected in mouse J774A1 cells assessed as reduction in bacterial growth at 75 ug/ml after 7 days relative to control; type: functional, J774.A1
In short: (§4)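 Murine J774 macrophages in RPMI 1640 with L-glutamine and FBS, seeded at 2.0 × 10^5 per well in 10% FBS, then switched to 1% FBS. Infected 4 h with H37Rv at MOI 5; unphagocytosed bacteria washed off. Compound added at three concentrations (0.75, 7.5, 75 µg/mL) for 7 days. At 0 and 7 days cells lysed with SDS, DNase-treated and plated on 7H10 for CFU; log reduction reported.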

[29] = Cytotoxicity against mouse J774A1 cells assessed as cell viability at 75 ug/ml after 7 days by MTT assay relative to control; type: cell-based, J774.A1; details: read-out: Activity; in short: as §3
[30] = test system: Mycobacterium tuberculosis; assay: Antimycobacterial activity against Mycobacterium tuberculosis H37Rv ATCC 27294 at 12.5 to 100 ug/ml after 7 days by microplate Alamar blue assay relative to control; type: functional; in short: as §1
[31] = test system: Mycobacterium tuberculosis; assay: Antimycobacterial activity against Mycobacterium tuberculosis H37Rv SRI 1345 infected in mouse J774A1 cells assessed as reduction in bacterial growth at 7.5 ug/ml after 7 days relative to control; type: functional, J774.A1; in short: as §4
[32] = test system: Mycobacterium tuberculosis; assay: Antimycobacterial activity against Mycobacterium tuberculosis H37Rv SRI 1345 infected in mouse J774A1 cells assessed as reduction in bacterial growth at 0.75 ug/ml after 7 days relative to control; type: functional, J774.A1; in short: as §4
[33] = Cytotoxicity against mouse J774A1 cells assessed as cell viability at 0.75 ug/ml after 7 days by MTT assay relative to control; type: cell-based, J774.A1; details: read-out: Activity; in short: as §3

## CC[C@@H](CO)NCCN[C@@H](CC)CO [ETHAMBUTOL]
[1]
  inhibition at 100 µg/mL: 90%
[2]
  inhibition (INH): 89%
[3]
  inhibition at 3.13 µg/mL: 84.3%
[4]
  inhibition at 1.56 µg/mL: 69.1%
[5]
  MIC90: 12.5 µM (≈ 2.55 µg/mL)
[6]
  IC50: < 1.56 µg/mL
  IC90: 32.8 µg/mL (≈ 160 µM)
[7]
  inhibition at 6.25 µg/mL: 86.6%

## CCOC(=O)c1cc(C(=O)c2ccccc2)n2ccc(-c3ccncc3)cc12
[8]
  inhibition at 6.5 µg/mL: 0.2%
[1]
  inhibition at 100 µg/mL: -8.6%
[3]
  inhibition at 3.13 µg/mL: 3.9%
[4]
  inhibition at 1.56 µg/mL: 3%
[5]
  MIC90: > 100 µM
[6]
  IC50: > 100 µg/mL
  IC90: > 100 µg/mL

## CO[C@H]1/C=C/O[C@@]2(C)Oc3c(C)c(O)c4c(O)c(c(/C=N/N5CCN(C)CC5)c(O)c4c3C2=O)NC(=O)/C(C)=C\C=C\[C@H](C)[C@H](O)[C@@H](C)[C@@H](O)[C@@H](C)[C@H](OC(C)=O)[C@@H]1C [RIFAMPIN]
[9]
  fold change (FC): 1.49
[10]
  fold change (FC): 0.98
[11]
  fold change (FC): 0.81
[12]; read-out: MBC99.9
  MBC: 1.56 µg/mL (≈ 1.9 µM)
[13]
  MIC: 0.049 µg/mL (≈ 0.0595 µM)
[14]
  INH: 0.13 µg/mL
[15]
  viability at 168 h, 0.1 ug/ml: 93%
[16]
  viability at 168 h, 1 ug/ml: 85%
[17]
  viability at 168 h, 0.01 ug/ml: 94%
[18]
  inhibition (INH): 63%
[19]
  inhibition at 0.02 µg/mL: 61.2%
[5]
  MIC90: 0.04 µM (≈ 0.0329 µg/mL)
[6]
  IC50: 0.02 µg/mL (≈ 0.0243 µM)
  IC90: 0.02 µg/mL (≈ 0.0243 µM)

## NNC(=O)c1ccncc1 [ISONIAZID]
[20]
  inhibition at 0.31 µg/mL: 92.9%
[21]
  inhibition at 0.63 µg/mL: 93.9%
[22]
  inhibition (INH): 94%
[5]
  MIC90: 0.31 µM (≈ 0.0425 µg/mL)
[6]
  IC50: 0.18 µg/mL (≈ 1.31 µM)
  IC90: 0.29 µg/mL (≈ 2.11 µM)

## N[C@@H]1CONC1=O [CYCLOSERINE]
[23]
  inhibition at 12.5 µg/mL: 51%
[1]
  inhibition at 100 µg/mL: 97.7%
[24]
  inhibition at 50 µg/mL: 96.3%
[5]
  MIC90: 25 µM (≈ 2.55 µg/mL)
[6]
  IC50: 12.5 µg/mL (≈ 122 µM)
  IC90: 13.5 µg/mL (≈ 132 µM)
[25]
  inhibition at 25 µg/mL: 93.9%

## CCOC(=O)c1cc(C(=O)c2ccccc2)n2ccc(-c3cc[n+](CC(=O)c4ccc(OC)cc4)cc3)cc12.[Br-]
[20]
  MIC90: 12.5 µM
[26]
  inhibition at 0.79 µg/mL: 9.9%
[27]
  viability at 168 h, 7.5 ug/ml: 71%
[28]
  fold change (FC): 3.11
[12]
  Activity: inactive
[13]
  MIC: 2.34 µg/mL
[29]
  viability at 168 h, 75 ug/ml: < 10%
[14]
  INH: 1.17 µg/mL
[3]
  inhibition at 3.13 µg/mL: 38.6%
[30]
  inhibition (INH): 98.5%
[18]
  inhibition (INH): 51%
[31]
  fold change (FC): 2.65
[5]
  MIC90: 12.5 µM
[6]
  IC50: 3.88 µg/mL
  IC90: 13.1 µg/mL
[32]
  fold change (FC): 1.19
[7]
  inhibition at 6.25 µg/mL: 65.1%
[33]
  viability at 168 h, 0.75 ug/ml: 86%
